# DNMT1 block: blocks human DNA methyltransferase DNMT1 | inhibition (reported as % activation of signal), % at 10 µM | AID 588458 | P26358 | DNMT1 molecular beacon, Hinp1I cleavage, fluorescence | actives 0.83% (n = 360,000); in the data active = inhibition above about 50%
# Target sequence (P26358 504-1616 limits assumed): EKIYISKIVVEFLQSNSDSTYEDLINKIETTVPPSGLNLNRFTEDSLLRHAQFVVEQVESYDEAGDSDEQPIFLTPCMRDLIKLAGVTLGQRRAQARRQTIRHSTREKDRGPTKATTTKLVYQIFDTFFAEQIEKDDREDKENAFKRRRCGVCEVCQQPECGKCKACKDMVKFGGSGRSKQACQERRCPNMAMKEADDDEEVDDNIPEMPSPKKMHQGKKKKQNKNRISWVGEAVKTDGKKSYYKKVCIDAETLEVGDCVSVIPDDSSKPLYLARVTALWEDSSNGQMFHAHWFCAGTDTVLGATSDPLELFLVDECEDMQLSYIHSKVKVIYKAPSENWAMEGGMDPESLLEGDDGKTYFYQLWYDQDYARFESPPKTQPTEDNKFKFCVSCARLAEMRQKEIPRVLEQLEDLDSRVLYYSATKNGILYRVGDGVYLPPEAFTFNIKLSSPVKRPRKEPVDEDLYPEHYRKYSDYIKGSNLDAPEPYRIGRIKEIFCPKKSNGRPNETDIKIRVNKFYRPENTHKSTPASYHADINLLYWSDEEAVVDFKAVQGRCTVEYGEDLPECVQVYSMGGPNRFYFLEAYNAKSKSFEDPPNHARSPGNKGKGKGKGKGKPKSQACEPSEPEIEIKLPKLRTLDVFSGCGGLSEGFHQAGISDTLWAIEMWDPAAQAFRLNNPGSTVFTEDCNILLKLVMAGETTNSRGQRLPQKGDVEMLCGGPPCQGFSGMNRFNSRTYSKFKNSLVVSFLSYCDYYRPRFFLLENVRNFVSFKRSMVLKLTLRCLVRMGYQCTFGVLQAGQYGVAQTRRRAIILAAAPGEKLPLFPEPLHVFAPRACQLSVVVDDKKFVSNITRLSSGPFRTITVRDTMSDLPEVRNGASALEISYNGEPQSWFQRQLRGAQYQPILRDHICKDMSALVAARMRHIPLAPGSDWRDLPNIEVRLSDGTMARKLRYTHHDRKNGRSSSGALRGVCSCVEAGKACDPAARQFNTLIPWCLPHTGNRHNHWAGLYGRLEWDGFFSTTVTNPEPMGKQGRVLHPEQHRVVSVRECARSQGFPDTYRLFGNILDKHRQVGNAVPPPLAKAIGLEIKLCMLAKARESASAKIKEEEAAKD
# LMPTP inh: blocks human LMPTP phosphatase; actives 0.22% (n = 360,000); inhibition, % at 20 µM; AID 651560; P24666; recombinant LMPTP-A, OMFP fluorogenic substrate, fluorescence intensity;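 active = compounds that cut the enzyme signal by at least half of the control window in the single-dose screen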;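 also: plate controls were DMSO wells with enzyme plus substrate for no effect and substrate without enzyme for full effect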
#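 Test system – LMPTP-A enzyme · Amount – LMPTP-A at 0.625 nM final in the reaction · Buffer or medium – Bis-Tris pH 6.0, DTT, detergent · Reagent – OMFP 400 µM · Doses – single 20 µM dose · Schedule – reaction 50 min, room temperature, dark · Detection – fluorescence intensity of OMFP turnover product · Evaluation – percent inhibition versus substrate-only and uninhibited controls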
# SUMO1 PPI mod: alters human SUMO1 binding to SIM partners. P63165. SUMO1 binding to a labelled peptide, TR-FRET, 1 h. inhibition, % at 20 µM. actives 0.33% (n = 360,000). AID 602429; in the data active = inhibition above about 37%
# Scp-1 inhibitor: inhibitors of human Scp-1 phosphatase; Q9GZU7; Recombinant Scp1, phosphopeptide, malachite green phosphate absorbance; inhibition, % at 20 µM; actives 0.88% (n = 340,000);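 active = inhibition above about 50% at 20 µM, limit read from the data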;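 also: plate controls were DMSO wells with enzyme for no effect and wells lacking enzyme for full effect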
#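 Material – SCP-1 phosphatase catalytic domain, residues 76-261 · Buffer or medium – Acidic Tris acetate buffer with magnesium and detergent · Also added – Phospho 17-mer peptide substrate · Compound – single 20 µM dose, 1% DMSO · Times – 45 min room-temperature reaction, 5 min colour, 30 min stabiliser · Technique – Phosphate-binding colour reagent, absorbance read at 630 nm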
# STEP block: blocks human striatal-enriched tyrosine phosphatase; recombinant STEP, OMFP fluorogenic substrate, fluorescence; inhibition, % at 20 µM; actives 0.25% (n = 360,000);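 active = inhibition at 20 µM, scaled per plate between control wells, above about 37%, limit read from the data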;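 also: 0% = DMSO with enzyme and substrate and 100% = substrate only without enzyme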
#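 System: STEP (striatal-enriched tyrosine phosphatase) enzyme, cell-free; medium: Bis-Tris pH 6.0 buffer with DTT, detergent; dosing: 20 µM, 1% DMSO; times: reaction 20 min, ambient temperature; detection: fluorescence, 480/540 nm; read-out basis: normalized % inhibition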
# Active calls of the source: *; . = not tested or not shown; ! = not active in a repeat. Rows were chosen to be rich in hits. Some 1.8% of all compounds tested hit in one or more screens of this group.
SMILES,DNMT1 block,LMPTP inh,SUMO1 PPI mod,Scp-1 inhibitor,STEP block
OC(c1ccccc1)(c1nc(-c2cccc(F)c2)cs1)C(F)(F)F (configuration not stated),-1.4,3.8,0.0,.,-3.3
Cc1nn(Cc2ccccc2Cl)c(C)c1NC(=O)c1noc2c1CCCCC2,-1.8,-0.5,-0.2,-8.4,-2.6
COc1ccc2cc1Oc1ccc(cc1)CC1c3c(cc(OC)c4c3Oc3cc5c(cc3O4)CCNC5C2)CCN1C (configuration not stated),-31.5,77.2*,-26.6,-1.4,1.3
C=CC[C@H](CC(=O)NCCO)C(=O)N[C@@H](COC(=O)[C@@H](CC=C)CC(=O)OC(C)(C)C)Cc1c[nH]c2ccccc12,3.0,-0.8,4.4,-11.3,1.4
O=c1[nH]nc(CNc2ccc(O)cc2)c2ccccc12,5.6,13.3,55.1*,6.3,-0.7
CCn1cc(C(=O)NCc2ccccc2)c(=O)c2cc(F)c(N3CCN(C(=O)c4ccco4)CC3)cc21,-9.2,6.1,13.0,3.6,2.0
O=S1(=O)CC(N2CC=CC2)CN1Cc1cn(Cc2cccc(Cl)c2)nn1 (configuration not stated),.,-1.4,4.8,.,.
O=C(O)c1cccc(-c2ccc(/C=C3/SC(=Nc4ccccc4)N(Cc4cccnc4)C3=O)o2)c1,23.1,0.7,81.9*,73.3*,10.7
Cc1ccc(NC(=O)CSc2nc3ccccc3c3nc(CCc4c(C)n[nH]c4C)nn23)cc1F,-19.8,-2.0,42.5*,-1.2,-13.1
C#CCOCCOCCOCCNc1nc(N2CCN(C(=O)CCCCCCCCCCNC(=O)[C@H](CO)n3cc(CCCSC)nn3)CC2)nc(N2CCN(C(=O)CCCCCCCCCCNC(=O)[C@H](CCCCN)n3cc(CCO)nn3)CC2)n1,-39.8,-1.8,-141.1,11.4,1.0
O=C(CS(=O)(=O)Cc1ccccc1)c1ccccc1,2.4,0.0,5.1,.,-0.5
Cc1cc(C(=O)NC2CCCc3c2cnn3-c2ccc(C)c(C)c2)n(C)n1 (configuration not stated),1.2,1.1,-1.6,79.0*,-0.5
Nc1cccc2c1C(=O)N(CCOc1ccc(F)cc1)C2=O,16.4,2.4,-35.3,-14.2,-3.3
CCCN1C(=O)CC(c2ccc(OC)c(OC)c2)C1=O (configuration not stated),-3.4,47.1*,2.3,.,-0.7
Cc1ccc(-c2cc(C(=O)N3CCOCC3)c3ccccc3n2)o1,0.9,-0.4,-6.7,-6.7,-2.6
COc1ccc(-n2c(Cc3cccn3C)nnc2SCC(=O)Nc2cccc(OC)c2)cc1,-1.5,-0.1,4.5,-1.2,1.7
Cc1cccc(C(O)c2ncc(-c3ccc4ccccc4c3)[nH]2)c1C (configuration not stated),6.4,1.4,1.6,.,-3.0
Cc1cc(=O)oc2c1c(C)nn2-c1nn[nH]n1,0.8,-3.1,3.1,68.1*,-1.4
Cc1ccc(S(=O)(=O)NC(=O)C2(C)CCN2C(=O)CC2CCCC2)nc1 (configuration not stated),1.5,-1.9,-2.3,.,-4.5
Cn1nc(-c2ccccn2)nc2c(=O)n(C)c(=O)nc1-2,98.0*,67.7*,33.6,-13.9,67.4*
CCOc1ccc2nc3cc(NCc4ccc(OC)cc4)ccc3c(N)c2c1,25.9,19.2,110.0*,-1.1,1.6
Cc1ccc(S(=O)(=O)N2CCOCC2)cc1C(=O)Nc1ccc(-c2cn3ccsc3n2)cc1,-5.0,1.5,45.3*,-7.7,-1.6
CCn1cc(C(=O)O)c(=O)c2cc(F)c(N3CCN(C(=S)NC(=O)c4ccccc4)CC3)cc21,-3.2,66.5*,7.8,-15.5,-0.5
C=CCN(CC=C)Cc1c(O)ccc2c1oc(=O)c1ccccc12,54.8*,5.0,16.1,55.7*,1.7
NC(=S)NN=C1Cc2cccc3cccc1c23,5.8,53.3*,-0.5,8.0,1.9
SMILES,DNMT1 block,LMPTP inh,SUMO1 PPI mod,Scp-1 inhibitor,STEP block
Cc1cc(C(=O)OCC(=O)NC2CCCC2)c2ccccc2n1,-1.1,-0.6,-10.6,5.1,1.7
O=C(NCC(=O)N1CCN(Cc2ccccc2)CC1)c1cc(Cl)cc([N+](=O)[O-])c1,2.1,-0.7,-50.2,-0.1,-0.2
CC1=NN(c2ccc(C)cc2)C(=O)/C1=C/c1ccc(-c2cc([N+](=O)[O-])ccc2O)o1,41.0,24.7,79.6*,20.5,7.1
CCc1c(C)c2ccc(OC(C)C(=O)NC(Cc3c[nH]c4ccc(O)cc34)C(=O)O)c(C)c2oc1=O (configuration not stated),2.7,1.1,12.7,23.0,1.2
Cc1cccc(C(=O)NNC(=O)c2cc3cc4ccccc4nc3s2)c1,9.3,1.4,-4.4,7.6,-3.6
CCCn1nnnc1NCc1c(F)cccc1Cl,-2.4,-1.7,0.0,1.2,2.4
Cc1ccc(-c2[nH]c3cc(C(=O)NCCCn4ccnc4)ccc3c(=O)c2O)cc1,-8.8,50.8*,-47.1,-14.2,5.3
O=C(NN1C(=O)/C(=C/c2ccc(O)c(O)c2)SC1=S)c1ccccc1,50.3*,31.4,4.8,-17.1,3.6
Cc1cccc2sc(NC(=O)C3CCCO3)nc12 (configuration not stated),2.5,0.4,-4.1,12.6,-3.2
COc1cc(N=c2ssnc2Cl)c(OC)cc1Cl,-4.0,48.2*!,-7.0,1.7,4.4
O=C1CC(SC(=S)C2CCCC2=O)C(=O)N1 (configuration not stated),68.8*,0.6,30.3,.,11.6
CCN(C(=O)COC(=O)/C=C/c1ccc(F)cc1)C1CCCCC1,-5.3,2.1,-7.5,-1.0,-0.8
COc1ccc(Cc2c(C(C)(C)C)nc3ccc(Cl)cn23)c(C)c1,103.7*,3.9,-3.6,.,2.3
CCCCNC(=O)C[C@@H]1C[C@@]2(C(=O)OCC)CCCC=C2N(Cc2ccccc2)C1=O,.,-1.0,-2.6,.,.
CCC(C(=O)NC(C)(C)C)n1c(C(c2ccccc2)c2ccccc2)nc2ccccc21 (configuration not stated),.,0.7,-5.4,.,.
CCN(CC)CCOC(=O)c1ccc(N/C=C(/C#N)c2nc(-c3cc4ccccc4oc3=O)cs2)cc1,50.1*,29.7,-63.2,-4.5,52.0*
CCOC(=O)c1ccccc1NC(=O)/C=C/c1cc(OC)c(OC)c(OC)c1,-8.3,-0.5,42.6*,1.1,-2.4
COc1ccccc1CNc1nc(Nc2cccc(-c3cnco3)c2)c2sccc2n1,-32.0,51.0*,0.9,.,2.8
Cc1nc2ccccc2c(=O)n1-c1ccc(F)c(NS(=O)(=O)c2ccccc2F)c1,-1.4,-0.3,24.1,-4.0,1.6
CC(C)Nc1ncnc2c1cnn2-c1ccc(Cl)cc1,86.1*,1.5,0.8,-1.6,-4.0
CNc1nc(NC)c2cn[nH]c2n1,-0.2,63.0*,-2.1,-7.6,-1.6
CCN(CC)c1ccc2c(-c3ccc(S(=O)(=O)O)cc3S(=O)(=O)[O-])c3ccc(=[N+](CC)CC)cc-3oc2c1,14.0,14.8,13.5,76.7*,16.3

# Compound activity deposited in PubChem BioAssay by Sanford-Burnham Center for Chemical Genomics.
